Screens as filed in PubChem BioAssay.
Shown are actives, neighbours in structure and some others; about 4.4% of the full set was active somewhere.
Tb MetRS inh – T. brucei MetRS inhibitors, primary screen, biochemical, luminescence; methionyl-tRNA synthetase (Trypanosoma brucei brucei); AID 624268, 2012; inhibition, % at 11.9 µM; purified T. brucei MetRS, ATP depletion, Kinase-Glo luminescence; hit rate 0.4% among 360,000;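 active = inhibition above a per-plate cutoff of the control wells' mean inhibition plus 3 SD, cut at about 5.5% in these data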
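Dosing: 11.9 µM compound single dose, 0.9% DMSO; Assay system: purified T. brucei MetRS enzyme; Measured by: Kinase-Glo luciferase luminescence reporting remaining unconsumed ATP; Schedule: 15 min plus 2 h at 25 °C.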
AHR act – AHR activators, primary screen, cell-based, luminescence, luciferase reporter, human | AHR-responsive luciferase reporter cells | activation, % at 5 µM | hit rate 2.5% among 320,000; in the data active = activation above about 47%
Target sequence (P35869 whole entry, looked up): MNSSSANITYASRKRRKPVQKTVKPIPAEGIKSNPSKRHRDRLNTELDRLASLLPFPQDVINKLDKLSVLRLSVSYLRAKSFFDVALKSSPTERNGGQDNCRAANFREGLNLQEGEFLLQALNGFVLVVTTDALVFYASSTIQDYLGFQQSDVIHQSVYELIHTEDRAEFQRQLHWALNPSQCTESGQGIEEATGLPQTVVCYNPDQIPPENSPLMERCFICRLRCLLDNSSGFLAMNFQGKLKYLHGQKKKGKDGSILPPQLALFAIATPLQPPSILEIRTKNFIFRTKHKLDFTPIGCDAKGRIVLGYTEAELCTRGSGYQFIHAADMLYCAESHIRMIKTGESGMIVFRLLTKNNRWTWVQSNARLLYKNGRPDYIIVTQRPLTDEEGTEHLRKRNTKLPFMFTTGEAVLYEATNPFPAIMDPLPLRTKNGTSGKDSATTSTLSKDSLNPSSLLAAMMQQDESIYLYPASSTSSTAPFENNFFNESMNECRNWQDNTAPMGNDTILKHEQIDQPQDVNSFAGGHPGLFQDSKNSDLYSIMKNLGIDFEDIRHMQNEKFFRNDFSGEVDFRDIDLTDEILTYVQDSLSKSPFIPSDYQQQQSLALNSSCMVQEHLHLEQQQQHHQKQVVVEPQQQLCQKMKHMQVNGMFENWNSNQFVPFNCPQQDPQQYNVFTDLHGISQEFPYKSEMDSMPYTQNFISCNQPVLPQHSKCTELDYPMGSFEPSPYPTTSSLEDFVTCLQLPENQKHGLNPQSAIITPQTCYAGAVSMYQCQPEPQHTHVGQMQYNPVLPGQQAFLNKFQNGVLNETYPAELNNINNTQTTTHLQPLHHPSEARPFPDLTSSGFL
HTR2A ag – mouse Htr2a agonists via beta-arrestin recruitment, primary screen, cell-based, luminescence; hit rate 0.66% among 360,000; 5-hydroxytryptamine receptor 2A (Mus musculus), P35363; CHO-K1 mHTR2A beta-arrestin complementation; percent of 30 µM serotonin response; activation, % at 7.6 µM; AID 624169, 2012;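 active = activation above a run cutoff, the mean activation of all tested compounds plus 3 SD, cut at about 14% in these data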
MsrA inh – bovine MsrA enzyme inhibitors, primary screen, biochemical, absorbance, HTS; Methionine sulfoxide reductase A (Bos taurus); purified bovine MsrA, absorbance read-out; inhibition, % at 15.5 µM; hit rate 0.75% among 360,000
AI-2 QS mod – Vibrio harveyi AI-2 quorum sensing modulators, primary screen, JMH597 strain, luminescence/OD600 ratio | hit rate 0.4% among 300,000 | Vibrio harveyi JMH597 AI-2 luminescence/OD600 ratio, 9 h; hits give low values; strain lacks LuxN and CqsS sensors; 0 = neutral-control median | activity change, % at 7.5 µM; in the data active = activity change below about -75%, passing the limit was not always enough;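 note: luminescence divided by OD600 gain over 9 h not by final OD600 alone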
MsrA act – bovine MsrA enzyme activators, primary screen, biochemical, absorbance, HTS; AID 602163, 2012; hit rate 0.3% among 360,000; purified bovine MsrA, absorbance read-out; Methionine sulfoxide reductase A (Bos taurus); activation, % at 10.6 µM; in the data active = activation above about 7.5%
MsrA conf – bovine MsrA inhibitors, retest, confirmation, biochemical, absorbance, HTS. shares compounds with MsrA inh. purified bovine MsrA, absorbance read-out. inhibition, % at 15.5 µM. hit rate 41% among 2,300;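 note: coupled to thioredoxin reductase with NADPH and selenocystamine and DMSO as substrate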
Each line names hits and unclear results; the compound was inactive in the other large screens (follow-up assays come after a bar, where shown). Cut-off read from the data, not from the text of the source, unless noted: active = inhibition above about 4.5%; inactive = the rest.

CCOc1cc(S(=O)(=O)NC2CC2)c(OCC)cc1-n1cnnn1	MsrA inh 25.5 | MsrA conf 22.7
CCOC(=O)/C(=C/c1c[nH]c2ccccc12)NC(C)=O	MsrA inh 5.0 | MsrA conf inactive
CCC(=O)c1ccc(/C=C/c2nc3ccccc3n2C)o1	MsrA inh 5.2 | MsrA conf inactive
COc1cc(/C=C2/NC(=O)N(Cc3ccccc3F)C2=O)cc(OC)c1O	MsrA inh 5.0 | MsrA conf inactive
O=C(N/N=C/c1c[nH]c2ccccc12)c1[nH]c2ccc(Br)cc2c1-c1ccccc1	MsrA inh 5.1 (no result: AHR act) | MsrA conf inactive
C#Cc1cccc(Nc2nc(NCCOC)nc3ccsc23)c1	MsrA inh 12.4 (no result: AHR act, AI-2 QS mod) | MsrA conf 10.8
OCCCN=c1cc(-c2ccccc2)oc2ccc(Cl)cc12	MsrA inh 4.8 | MsrA conf inactive
C/C(=N\NC(=O)c1ccc(N/N=C(\C)c2ccncc2)cc1)c1ccncc1	MsrA inh 5.8 | MsrA conf 6.2
CC(=O)N1C[C@@H](CO)[C@@H](N(C)C(=O)C(C)(C)C)C[C@H]1c1ccccc1	none (no result: AHR act, AI-2 QS mod)
O=C(CN1C(=O)NC2(CCc3ccccc32)C1=O)Nc1ccccc1Cl (centres undefined)	none (no result: AI-2 QS mod)
CC1CCc2sc(C(=O)N3CCC(C(N)=O)CC3)cc2C1 (centres undefined)	none (no result: AI-2 QS mod)
O=C1Nc2ccccc2N(O)N1c1ccc(Cl)c(Cl)c1	none
CN/C=C1\C(=O)C(C)(C)Oc2ccc3ccc(=O)oc3c21	MsrA inh 5.4 | MsrA conf inactive
NC(=O)N\N=C/C=C/C=C/c1ccc(F)cc1	MsrA inh 5.2 | MsrA conf inactive
CN(CCC1CCCCO1)C(=O)c1cc(COc2ccc(F)cc2F)on1 (centres undefined)	none
O=C(COC(=O)c1ccc([N+](=O)[O-])o1)NC1CCCc2ccccc21 (centres undefined)	none (no result: AI-2 QS mod)
CCOC(=O)c1c(SCC(=O)Nc2nccs2)nc(C)c(C)c1C	none (no result: AHR act)
COc1ccc(OC)c(CNc2ncc(-c3ccc(F)cc3)n2C)c1	none (no result: AHR act)
O=C1C2CCCCC2C(=O)N1c1ccc(S(=O)(=O)Nc2ncccn2)cc1 (centres undefined)	none
CC1Cc2ccccc2N1C(=O)c1cnc2sccn2c1=O (centres undefined)	MsrA inh 5.4 | MsrA conf inactive
Cc1cc(/C=C(\C#N)C(=O)O)c(C)n1CCC(C)C	none
COc1cc(C)nc(N(Cc2ccccc2)S(=O)(=O)c2ccccc2)n1	MsrA inh 5.6 | MsrA conf inactive
N#Cc1cc([N+](=O)[O-])ccc1N1CCCC1	MsrA inh 11 | MsrA conf 5.0
COc1cc(/C=N/NC(=O)C(=O)NCC2CCCO2)ccc1O (centres undefined)	MsrA inh 4.8 | MsrA conf inactive
Cc1[nH]c2ccccc2c1NC(=O)CN1CCN(Cc2ccc3c(c2)OCO3)CC1	none (no result: Tb MetRS inh, AHR act, HTR2A ag, MsrA inh, MsrA act)
O=C(N[C@H](C(=O)N1CCC[C@H]1C(=O)NCc1ccccc1)c1ccccc1)c1ccc(Cl)cc1Cl	none (no result: Tb MetRS inh, AHR act, HTR2A ag, AI-2 QS mod, MsrA act)
COc1cc2c(c(OC)c1OC)[C@@]1(c3ccccc3)CCCCC[C@H]1[C@@H]2NC(=O)C(F)(F)F	none (no result: Tb MetRS inh, AHR act, HTR2A ag, AI-2 QS mod, MsrA act)
COc1ccccc1Nc1nc(N2CCCC2)nc(N2CCOCC2)n1	none
CC1(C)CC(=O)c2sc(NS(=O)(=O)c3ccc(F)cc3)nc2C1	MsrA inh 5.3 | MsrA conf inactive
C[C@H](O)[C@@H]1C(=O)N2CCc3c([nH]c4ccccc34)[C@@H]2C[C@@H]1N(C)C(=O)OCc1ccccc1	none (no result: Tb MetRS inh, AHR act, HTR2A ag, AI-2 QS mod, MsrA act)
Cc1ccc(Sc2ccc([N+](=O)[O-])cc2[N+](=O)[O-])nc1	MsrA inh 4.8 | MsrA conf inactive
CCOc1ccc(NC(=O)CN(C)C(=O)c2ccc(-c3ccc(C(C)=O)cc3)o2)cc1OCC	MsrA inh 4.9 | MsrA conf inactive
CSc1ccccc1NC(=O)Nc1cccc2ccccc12	none (no result: AHR act)
CC1(C)Cc2c(sc(/N=C/N3CCCC3)c2C#N)C(C)(C)N1	MsrA inh 5.1 | MsrA conf inactive
C=CCn1c(-c2csc(-c3ccccc3)n2)n[nH]c1=S	MsrA inh 5.4 | MsrA conf inactive
Cc1csc(CNC(=O)c2cc(COc3c(C)cccc3C)on2)n1	none
COC(=O)C1=C(C)N(C)C(=NCc2ccc(OC)cc2)NC1c1ccc(C(F)(F)F)cc1 (centres undefined)	none (no result: Tb MetRS inh, AHR act, HTR2A ag, AI-2 QS mod, MsrA act)
COc1cc(OC)c(OC)cc1/C=N/NC(=S)NCCN1CCOCC1	MsrA inh 5.1 | MsrA conf inactive
Cc1ccc(S(=O)(=O)N(C)c2ccc(OCC(=O)Nc3nc4ccccc4s3)cc2)cc1	none
COc1ccccc1Nc1nnc(SCc2cc(=O)n3ccsc3n2)s1	none (no result: AI-2 QS mod)
CCOc1ccc(CCNC(=O)CCc2nc3ccccc3[nH]2)cc1OCC	none
Cn1cc(C(=O)N/N=C/c2cccs2)c2ccccc21	AHR act 109, MsrA inh 5.2 | MsrA conf 5.2
CCc1ccc(S(=O)(=O)/N=C2\C=C(Nc3ccc(C(=O)O)cc3)C(=O)c3ccccc32)cc1	MsrA inh 64 | MsrA conf 69
CN(c1ccccc1)S(=O)(=O)c1ccc(C(=O)NNC(=O)c2ccccc2F)cc1	none (no result: AI-2 QS mod)
COc1cc(/C=N/NC(=O)c2ccncc2)ccc1OCCN1CCCCC1	MsrA inh 5.4 | MsrA conf inactive
COc1ccc(/C=N/NC(=O)c2c(C)nc3ccc(Cl)cn23)cc1OC	MsrA inh 6.2 | MsrA conf 5.3
COC(=O)c1cc(=O)nc(NN=Cc2ccc(C)cc2)s1	none (no result: AHR act, AI-2 QS mod)
COc1ccccc1CNC(=O)Cn1ccsc1=N	none
Cc1c(N=Nc2ccc(O)cc2)c(=O)n(-c2ccccc2)n1C	AHR act 56, MsrA inh 5.2 | MsrA conf inactive
COCCCNC(=O)CSc1nc2c(sc(=S)n2-c2cc(Cl)ccc2OC)c(=O)[nH]1	MsrA inh 5.8 | MsrA conf inactive
COc1ccc(N/N=C(\C=N\O)C(=O)c2ccc(OC)cc2)cc1	AHR act 47.5, MsrA inh 10.7 | MsrA conf 5.0
CCOC(=O)C1=CCN(S(=O)(=O)c2ccc(Cl)cc2)C1c1ccc(Br)cc1 (centres undefined)	none (no result: Tb MetRS inh, AHR act, HTR2A ag, AI-2 QS mod, MsrA act)
O=S1(=O)N=C(N/N=C/c2cccs2)c2ccccc21	MsrA inh 5.8 | MsrA conf 4.8
Cc1ccc(NC(=O)Cn2nnc(C(=O)NCc3cccs3)c2N)cc1	none
CC(=O)c1cnc2sccn2c1=O	MsrA inh 6.2 | MsrA conf inactive
